In ChEMBL document CHEMBL4732101, “Novel quinolone-based potent and selective HDAC6 inhibitors: Synthesis, molecular modeling studies and biological investigation” (Eur J Med Chem, 2021):
Each block holds one compound with its values, some of them ahead of it.

How the values were obtained:
[1] = target: T1, Protein deacetylase HDAC6 (Homo sapiens, UniProt Q9UBN7); assay: Inhibition of recombinant human full length N-terminal GST-tagged HDAC6 expressed in baculovirus infected Sf9 cells using Z-(Ac)Lys-AMC as substrate measured after 90 mins by fluorescence assay
T1 sequence (Q9UBN7 whole entry): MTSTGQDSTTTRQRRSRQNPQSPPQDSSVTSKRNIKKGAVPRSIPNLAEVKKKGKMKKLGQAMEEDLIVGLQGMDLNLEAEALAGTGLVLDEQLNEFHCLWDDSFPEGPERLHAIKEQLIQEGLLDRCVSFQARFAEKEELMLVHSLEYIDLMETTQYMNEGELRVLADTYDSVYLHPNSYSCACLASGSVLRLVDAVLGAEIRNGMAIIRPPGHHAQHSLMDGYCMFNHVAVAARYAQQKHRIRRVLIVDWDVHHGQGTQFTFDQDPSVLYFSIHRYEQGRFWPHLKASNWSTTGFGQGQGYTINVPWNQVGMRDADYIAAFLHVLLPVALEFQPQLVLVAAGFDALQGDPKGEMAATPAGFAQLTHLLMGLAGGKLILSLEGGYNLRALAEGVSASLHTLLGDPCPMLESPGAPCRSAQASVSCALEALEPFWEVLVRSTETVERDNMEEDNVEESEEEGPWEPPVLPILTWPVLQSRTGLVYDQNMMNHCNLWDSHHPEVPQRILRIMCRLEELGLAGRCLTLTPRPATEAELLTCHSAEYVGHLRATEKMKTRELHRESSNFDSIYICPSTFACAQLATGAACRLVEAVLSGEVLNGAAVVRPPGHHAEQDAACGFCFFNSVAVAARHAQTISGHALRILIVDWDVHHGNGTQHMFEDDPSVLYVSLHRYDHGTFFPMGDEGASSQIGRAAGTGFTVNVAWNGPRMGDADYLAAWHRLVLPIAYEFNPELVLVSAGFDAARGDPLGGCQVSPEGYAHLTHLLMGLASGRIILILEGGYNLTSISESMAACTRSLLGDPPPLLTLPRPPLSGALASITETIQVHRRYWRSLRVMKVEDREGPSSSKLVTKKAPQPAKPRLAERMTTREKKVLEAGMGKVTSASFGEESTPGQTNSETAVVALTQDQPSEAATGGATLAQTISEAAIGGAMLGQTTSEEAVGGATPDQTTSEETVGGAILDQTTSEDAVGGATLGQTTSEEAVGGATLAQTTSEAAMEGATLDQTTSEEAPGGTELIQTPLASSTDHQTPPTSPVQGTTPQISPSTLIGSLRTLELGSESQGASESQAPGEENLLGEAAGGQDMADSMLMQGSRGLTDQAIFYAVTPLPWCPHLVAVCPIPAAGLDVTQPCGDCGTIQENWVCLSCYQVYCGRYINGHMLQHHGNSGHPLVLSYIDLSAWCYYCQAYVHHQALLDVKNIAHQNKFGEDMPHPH

[2] = target: Histone deacetylase 1 (Homo sapiens, UniProt Q13547); assay: Inhibition of recombinant human C-terminal FLAG/His-tagged HDAC1 (1 to 482 residues) expressed in Sf9 insect cells using Z-(Ac)Lys-AMC as substrate measured after 90 mins by fluorescence assay
Summary of the method: (§1)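 Incubated with inhibitor in DMSO and fluorogenic substrate Z-(Ac)Lys-AMC (126 µM, as added) for 90 min at 37 °C. Stopped with trichostatin A plus trypsin for 30 min at 37 °C; fluorescence read at ex 390/em 460 nm.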

[3] = Mutagenicity in Salmonella typhimurium TA100 at 5 to 230 uM measured after 90 mins in presence of rat liver S9 fraction by Ames test; assay type: toxicity, subcellular; details: salmonella enterica subsp. enterica serovar typhimurium, s9, 1.5 h, dose 5-230 µM
[4] = Mutagenicity in Salmonella typhimurium TA98 at 5 to 230 uM measured after 90 mins in absence of rat liver S9 fraction by Ames test; assay type: toxicity; details: salmonella enterica subsp. enterica serovar typhimurium, 1.5 h, dose 5-230 µM
[5] = Mutagenicity in Salmonella typhimurium TA100 at 5 to 230 uM measured after 90 mins in absence of rat liver S9 fraction by Ames test; assay type: toxicity; details: salmonella enterica subsp. enterica serovar typhimurium, s9, 1.5 h, dose 5-230 µM
[6] = tested on: NIH3T3; assay: Cytotoxicity against mouse NIH/3T3 cells assessed as reduction in cell viability after 24 hrs by neutral red uptake assay; assay type: cell-based; details: NIH3T3, 24 h
Summary of the method: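 NIH3T3 fibroblasts seeded at 5 x 10^4 per well and cultured 24 h at 37 °C, 5% CO2. DMSO-solubilized samples added at 8 to 160 µM for 24 h; medium as negative control. Neutral Red medium applied 3 h, dye desorbed in acetic acid/ethanol, absorbance read at 540 nm. Three experiments, six replicates per concentration; viability normalized to % control.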

[7] = Solubility of compound in pH 3 buffer at 250 uM measured after 24 hrs by HPLC/UV/DAD method; assay type: physicochemical; details: pH 3, 24 h
Summary of the method: (§2)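 10 mM DMSO stock diluted to 250 µM (2.5% DMSO) in 50 mM acetic acid, pH 3.0, and shaken 24 h at 25 °C. For solubility, samples filtered, diluted 1:2, quantified by HPLC-UV at 254 nm against a standard. For stability, percent remaining taken as the 24 h peak area over the T0 peak area. Triplicate analyses averaged.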

[8] = Mutagenicity in Salmonella typhimurium TA98 at 5 to 230 uM measured after 90 mins in presence of rat liver S9 fraction by Ames test; assay type: toxicity, subcellular; details: salmonella enterica subsp. enterica serovar typhimurium, s9, 1.5 h, dose 5-230 µM
[9] = Stability of compound in pH 3 buffer assessed as parent compound remaining at 250 uM measured after 24 hrs by HPLC/UV/DAD method; assay type: physicochemical; details: read-out: Stabilty; summary of the method: as §2
[10] = target: T2, HDAC1 (histone deacetylase 1) (Homo sapiens, UniProt Q13547); assay: Inhibition of recombinant human C-terminal FLAG/His-tagged HDAC1 (1 to 482 residues) expressed in Sf9 insect cells at 10 uM using Z-(Ac)Lys-AMC as substrate measured after 90 mins by fluorescence assay relative to control; details: probe Z-(Ac)Lys-AMC; summary of the method: as §1
[11] = target: T2, HDAC1 (histone deacetylase 1); assay: Inhibition of recombinant human C-terminal FLAG/His-tagged HDAC1 (1 to 482 residues) expressed in Sf9 insect cells at 1 uM using Z-(Ac)Lys-AMC as substrate measured after 90 mins by fluorescence assay relative to control; details: probe Z-(Ac)Lys-AMC; summary of the method: as §1
[12] = target: T2, HDAC1 (histone deacetylase 1); assay: Inhibition of recombinant human C-terminal FLAG/His-tagged HDAC1 (1 to 482 residues) expressed in Sf9 insect cells at 25 uM using Z-(Ac)Lys-AMC as substrate measured after 90 mins by fluorescence assay relative to control; details: probe Z-(Ac)Lys-AMC; summary of the method: as §1
[13] = target: T2, HDAC1 (histone deacetylase 1); assay: Inhibition of recombinant human C-terminal FLAG/His-tagged HDAC1 (1 to 482 residues) expressed in Sf9 insect cells at 50 uM using Z-(Ac)Lys-AMC as substrate measured after 90 mins by fluorescence assay relative to control; details: probe Z-(Ac)Lys-AMC; summary of the method: as §1

T2 sequence (Q13547 whole entry, the tested form may be a part): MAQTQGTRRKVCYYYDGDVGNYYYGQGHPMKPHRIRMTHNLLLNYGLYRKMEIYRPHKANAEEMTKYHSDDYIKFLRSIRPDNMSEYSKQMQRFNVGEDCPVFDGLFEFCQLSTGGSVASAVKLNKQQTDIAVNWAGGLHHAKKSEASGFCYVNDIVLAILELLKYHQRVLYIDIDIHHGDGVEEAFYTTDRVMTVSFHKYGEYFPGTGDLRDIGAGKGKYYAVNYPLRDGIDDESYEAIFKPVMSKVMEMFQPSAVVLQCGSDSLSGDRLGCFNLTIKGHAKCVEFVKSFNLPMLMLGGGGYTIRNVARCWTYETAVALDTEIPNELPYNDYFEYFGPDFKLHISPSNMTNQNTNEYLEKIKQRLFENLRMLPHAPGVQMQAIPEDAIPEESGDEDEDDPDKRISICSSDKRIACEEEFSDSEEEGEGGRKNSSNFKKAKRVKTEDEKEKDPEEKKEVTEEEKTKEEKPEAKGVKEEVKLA
Sequence of Histone deacetylase 1 (Q13547 whole entry, the tested form may be a part): as above

SMILES: COc1c(-c2ccccc2)c2ccccc2n(Cc2ccc(C(=O)NO)cc2)c1=O
Activity [3]: Non-Toxic | Activity [4]: Non-Toxic | Activity [5]: Non-Toxic | IC50 [6]: 90000 nM | IC50 [1]: 61.6 nM | IC50 [2]: 4500 nM | solubility [7]: Soluble | Activity [8]: Non-Toxic | remaining at 24 h, 250 µM [9]: > 95%

SMILES: O=C(NO)c1ccc(COc2c(-c3cccnc3)c3ccccc3n(Cc3ccccc3)c2=O)cc1
IC50 [1]: 25.6 nM | IC50 [2]: 2500 nM

SMILES: Cn1c(=O)c(OCc2ccc(C(=O)NO)cc2)c(-c2ccccc2)c2ccccc21
inhibition at 1.5 h, 10 µM [10]: 26% | inhibition at 1.5 h, 1 µM [11]: < 10% | IC50 [1]: 519 nM | inhibition at 1.5 h, 25 µM [12]: 46% | inhibition at 1.5 h, 50 µM [13]: 80%

The remaining compounds from weak to strong by IC50 [1], led by results:

IC50 [1]: 308 nM | IC50 [2]: 11000 nM
SMILES: O=C(NO)c1ccc(Cn2c(=O)c(O)c(-c3ccccc3)c3ccccc32)cc1

inhibition at 1.5 h, 10 µM [10]: 36% | inhibition at 1.5 h, 1 µM [11]: < 10% | IC50 [1]: 296 nM | inhibition at 1.5 h, 25 µM [12]: 82% | inhibition at 1.5 h, 50 µM [13]: 96%
SMILES: O=C(NO)c1ccc(Cn2c(=O)c(O)c(-c3cccnc3)c3ccccc32)cc1

IC50 [1]: 84.5 nM | IC50 [2]: 5500 nM
SMILES: O=C(NO)c1ccc(Cn2c(=O)c(OCc3ccccc3)c(-c3ccccc3)c3ccccc32)cc1

IC50 [1]: 82.3 nM | IC50 [2]: 6100 nM
SMILES: C#CCn1c(=O)c(OCc2ccc(C(=O)NO)cc2)c(-c2ccccc2)c2ccccc21
